Measurements published in ChEMBL document CHEMBL5030505, “Assessment of NR4A Ligands That Directly Bind and Modulate the Orphan Nuclear Receptor Nurr1” (J Med Chem, 2020).

Experiments:
Format in all cases: cell-based
[1] = biological target: Nuclear receptor subfamily 4 group A member 2 (Homo sapiens) (UniProt P43354); assay: Modulation of full length human Nurr1 expressed in SKNBE(2) cells co-transfected with luciferase reporter plasmid harboring NurRE response element assessed as increase in luciferase activity incubated for 18 hrs by luciferase reporter-gene assay; settings: SKNBE2, filed as modulator
Chain of Nuclear receptor subfamily 4 group A member 2 (Homo sapiens) (P43354 whole entry): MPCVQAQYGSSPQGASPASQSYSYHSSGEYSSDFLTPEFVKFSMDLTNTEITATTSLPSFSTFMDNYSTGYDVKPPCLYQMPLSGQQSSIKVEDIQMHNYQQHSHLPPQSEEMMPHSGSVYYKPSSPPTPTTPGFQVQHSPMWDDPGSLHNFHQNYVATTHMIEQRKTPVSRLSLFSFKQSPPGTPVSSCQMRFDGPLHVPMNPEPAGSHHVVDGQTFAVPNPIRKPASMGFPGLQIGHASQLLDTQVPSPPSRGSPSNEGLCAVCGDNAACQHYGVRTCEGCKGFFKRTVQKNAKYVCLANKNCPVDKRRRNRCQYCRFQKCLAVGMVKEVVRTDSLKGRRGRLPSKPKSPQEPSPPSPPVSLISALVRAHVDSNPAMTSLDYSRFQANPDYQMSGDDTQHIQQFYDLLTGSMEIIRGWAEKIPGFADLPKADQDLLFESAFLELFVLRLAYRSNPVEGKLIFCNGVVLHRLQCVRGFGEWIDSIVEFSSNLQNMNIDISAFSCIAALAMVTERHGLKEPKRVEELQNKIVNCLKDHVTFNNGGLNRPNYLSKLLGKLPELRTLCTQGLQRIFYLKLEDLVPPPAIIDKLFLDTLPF
Summary of the method: (§1)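 Transfection of SK-N-BE(2)-C cells (1:1 EMEM/F12, 10% FBS, 37°C, 5% CO2) used full-length Nurr1 alone (2 μg, no RXRα) with 3xNBRE- or 3xNurRE-luciferase reporter (6 μg) for 18 h. Cells were replated at 10,000/well for 4 h, then exposed to ligand or vehicle in quadruplicate for 18 h. Luminescence was expressed as fold over vehicle, as mean ± s.e.m. (n=4) from 2 independent experiments, one-way ANOVA against vehicle.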

[2] = biological target: Nuclear receptor subfamily 4 group A member 2 (Homo sapiens) (UniProt P43354); assay: Modulation of full length human Nurr1 expressed in SKNBE(2) cells co-transfected with luciferase reporter plasmid harboring NBRE response element assessed as increase in luciferase activity incubated for 18 hrs by luciferase reporter-gene assay; settings: SKNBE2, filed as modulator; summary of the method: as §1
[3] = biological target: Nuclear receptor subfamily 4 group A member 2 (Homo sapiens) (UniProt P43354); assay: Modulation of full length human Nurr1 expressed in PC12 cells co-transfected with luciferase reporter plasmid harboring NurRE response element assessed as increase in luciferase activity incubated for 18 hrs by luciferase reporter-gene assay; settings: PC-12, filed as modulator
Summary of the method: (§2)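 Here PC12 cells (FK-12 medium, 15% horse serum, 2.5% FBS, 37°C, 5% CO2) received full-length Nurr1 (2 μg) without RXRα, plus 3xNBRE- or 3xNurRE-luciferase reporter (6 μg), for 18 h. Cells were replated at 10,000/well for 4 h, then treated with ligand or vehicle in quadruplicate for 18 h. Luciferase luminescence was normalized to vehicle-treated cells. Results are mean ± s.e.m. (n=4) from 2 independent experiments, with one-way ANOVA against vehicle.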

[4] = biological target: Nuclear receptor subfamily 4 group A member 2 (Homo sapiens) (UniProt P43354); assay: Modulation of full length human Nurr1 expressed in PC12 cells co-transfected with RXRalpha and luciferase reporter plasmid harboring NBRE response element assessed as increase in luciferase activity incubated for 18 hrs by luciferase reporter-gene assay; settings: PC-12, filed as modulator
Summary of the method: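 PC12 cells were grown at 37°C and 5% CO2 in […] medium with 15% horse serum and 2.5% FBS. They were transfected with full-length Nurr1 (1 μg) plus full-length RXRα (1 μg) and 3xNBRE- or 3xNurRE-luciferase reporter (6 μg) for 18 h, then replated at 10,000 cells/well for 4 h. Ligand or vehicle (water, ethanol or DMSO) was added in quadruplicate for 18 h. Luminescence was read as fold change over vehicle. Results are mean ± s.e.m., n=4, from 2 independent experiments, analysed by one-way ANOVA against vehicle.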

[5] = biological target: Nuclear receptor subfamily 4 group A member 2 (Homo sapiens) (UniProt P43354); assay: Modulation of full length human Nurr1 expressed in PC12 cells co-transfected with luciferase reporter plasmid harboring NBRE response element assessed as increase in luciferase activity incubated for 18 hrs by luciferase reporter-gene assay; settings: PC-12, filed as modulator; summary of the method: as §2
[6] = biological target: Nuclear receptor subfamily 4 group A member 2 (Homo sapiens) (UniProt P43354); assay: Modulation of full length human Nurr1 expressed in HEK293T cells co-transfected with RXRalpha and luciferase reporter plasmid harboring NBRE response element assessed as increase in luciferase activity incubated for 18 hrs by luciferase reporter-gene assay; settings: filed as modulator
Summary of the method: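 Full-length Nurr1 plasmid, alone (2 μg) or 1 μg plus full-length RXRα (1 μg), cotransfected with 3xNBRE- or 3xNurRE-luciferase reporter (6 μg) using Lipofectamine 2000, 18 h. Cells replated at 10,000/well for 4 h. Four ligand concentrations, or vehicle (water, ethanol or DMSO), added in quadruplicate for 18 h. Luciferase read. Fold change vs vehicle, mean ± s.e.m., one-way ANOVA vs vehicle.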

[7] = biological target: Nuclear receptor subfamily 4immunitygroup A member 1 (Homo sapiens) (UniProt P22736); assay: Modulation of full length human Nur77 expressed in SK-N-BE(2) cells co-transfected with luciferase reporter plasmid harboring NBRE response element assessed as increase in luciferase activity incubated for 18 by luciferase reporter gene assay; settings: SKNBE2, filed as modulator, time 18.0 hrs
Chain of Nuclear receptor subfamily 4immunitygroup A member 1 (Homo sapiens) (P22736 whole entry): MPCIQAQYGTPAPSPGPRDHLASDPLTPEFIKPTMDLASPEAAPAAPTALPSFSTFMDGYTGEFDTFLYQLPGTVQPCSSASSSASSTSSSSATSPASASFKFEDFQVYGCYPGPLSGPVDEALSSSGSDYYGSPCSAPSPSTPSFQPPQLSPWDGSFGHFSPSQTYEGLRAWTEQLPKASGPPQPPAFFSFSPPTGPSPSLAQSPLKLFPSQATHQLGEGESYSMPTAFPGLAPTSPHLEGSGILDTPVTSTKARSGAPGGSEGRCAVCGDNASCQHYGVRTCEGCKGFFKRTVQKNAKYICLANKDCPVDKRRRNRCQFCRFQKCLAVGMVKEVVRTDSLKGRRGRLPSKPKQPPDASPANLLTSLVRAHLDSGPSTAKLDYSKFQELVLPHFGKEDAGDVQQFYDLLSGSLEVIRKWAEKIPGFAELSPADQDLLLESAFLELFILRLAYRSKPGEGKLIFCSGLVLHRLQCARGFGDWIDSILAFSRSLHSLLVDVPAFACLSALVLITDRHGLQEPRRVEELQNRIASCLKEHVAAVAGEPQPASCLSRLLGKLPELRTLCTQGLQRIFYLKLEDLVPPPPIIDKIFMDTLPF
Summary of the method: (§3)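 Cells seeded at 1.5 million per 10-cm dish. Next day they were transfected (Lipofectamine 2000) with full-length Nur77 or NOR-1 expression plasmid, either alone (2 μg) or 1 μg plus full-length RXRα (1 μg), and 3xNBRE- or 3xNurRE-luciferase reporter (6 μg), 18 h. Cells replated at 10,000/well, 4 h, then ligand dose response added in quadruplicate for 18 h. Luciferase luminescence read.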

[8] = biological target: Nuclear receptor subfamily 4 group A member 3 (Homo sapiens) (UniProt Q92570); assay: Modulation of full length human NOR1 expressed in SK-N-BE(2) cells co-transfected with RXRalpha and luciferase reporter plasmid harboring NurRE response element assessed as increase in luciferase activity incubated for 18 by luciferase reporter gene assay; settings: SKNBE2, filed as modulator, time 18.0 hrs; summary of the method: as §3
Chain of Nuclear receptor subfamily 4 group A member 3 (Homo sapiens) (Q92570 whole entry): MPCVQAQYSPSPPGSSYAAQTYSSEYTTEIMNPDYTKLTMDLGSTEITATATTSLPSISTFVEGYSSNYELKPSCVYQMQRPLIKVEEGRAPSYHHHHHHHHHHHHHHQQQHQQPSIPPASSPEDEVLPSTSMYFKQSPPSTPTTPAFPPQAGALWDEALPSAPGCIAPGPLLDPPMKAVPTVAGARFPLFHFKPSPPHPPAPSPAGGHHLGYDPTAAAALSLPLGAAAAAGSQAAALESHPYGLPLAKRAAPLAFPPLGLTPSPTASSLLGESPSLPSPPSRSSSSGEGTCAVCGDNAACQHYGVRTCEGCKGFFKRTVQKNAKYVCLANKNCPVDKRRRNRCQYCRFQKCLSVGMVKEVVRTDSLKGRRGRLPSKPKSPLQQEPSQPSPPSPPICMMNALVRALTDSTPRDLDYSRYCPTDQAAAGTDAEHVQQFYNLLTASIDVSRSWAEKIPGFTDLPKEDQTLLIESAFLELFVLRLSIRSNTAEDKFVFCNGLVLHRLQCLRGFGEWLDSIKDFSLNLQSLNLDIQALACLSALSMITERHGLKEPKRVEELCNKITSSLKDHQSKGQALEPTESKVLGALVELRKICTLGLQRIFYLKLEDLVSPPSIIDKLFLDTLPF

[9] = biological target: Nuclear receptor subfamily 4immunitygroup A member 1 (Homo sapiens) (UniProt P22736); assay: Modulation of full length human Nur77 expressed in HEK293 cells co-transfected with RXRalpha and luciferase reporter plasmid harboring NBRE response element assessed as increase in luciferase activity incubated for 18 hrs by luciferase reporter gene assay; settings: filed as modulator; summary of the method: as §3
[10] = biological target: Nuclear receptor subfamily 4 group A member 3 (Homo sapiens) (UniProt Q92570); assay: Modulation of full length human NOR1 expressed in HEK293T cells co-transfected with RXRalpha luciferase reporter plasmid harboring NurRE response element assessed as increase in luciferase activity incubated for 18 hrs by luciferase reporter gene assay; settings: filed as modulator
Summary of the method: (§4)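 Full-length NOR-1 plasmid was transfected via Lipofectamine 2000, either alone (2 μg) or at 1 μg with full-length RXRα (1 μg). It was paired with a 3xNBRE or 3xNurRE luciferase reporter (6 μg), 8 μg total DNA, for 18 h. Cells were replated at 10,000/well for 4 h, then given a full ligand dose response or vehicle in quadruplicate for 18 h. Luciferase was read; no EC50/IC50 was fitted.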

[11] = biological target: Nuclear receptor subfamily 4 group A member 3 (Homo sapiens) (UniProt Q92570); assay: Modulation of full length human NOR1 expressed in HEK293 cells co-transfected with luciferase reporter plasmid harboring NurRE response element assessed as increase in luciferase activity incubated for 18 hrs by luciferase reporter gene assay; settings: filed as modulator; summary of the method: as §4
[12] = biological target: Nuclear receptor subfamily 4immunitygroup A member 1 (Homo sapiens) (UniProt P22736); assay: Modulation of full length human Nur77 expressed in SK-N-BE(2) cells co-transfected with RXRalpha and luciferase reporter plasmid harboring NurRE response element assessed as increase in luciferase activity incubated for 18 by luciferase reporter gene assay; settings: SKNBE2, filed as modulator, time 18.0 hrs; summary of the method: as §3
[13] = biological target: Nuclear receptor subfamily 4immunitygroup A member 1 (Homo sapiens) (UniProt P22736); assay: Modulation of full length human Nur77 expressed in SK-N-BE(2) cells co-transfected with luciferase reporter plasmid harboring NurRE response element assessed as increase in luciferase activity incubated for 18 by luciferase reporter gene assay; settings: SKNBE2, filed as modulator, time 18.0 hrs; summary of the method: as §3
[14] = biological target: Nuclear receptor subfamily 4immunitygroup A member 1 (Homo sapiens) (UniProt P22736); assay: Modulation of full length human Nur77 expressed in PC12 cells co-transfected with luciferase reporter plasmid harboring NBRE response element assessed as increase in luciferase activity incubated for 18 by luciferase reporter gene assay; settings: PC-12, filed as modulator, time 18.0 hrs; summary of the method: as §3
[15] = biological target: Nuclear receptor subfamily 4immunitygroup A member 1 (Homo sapiens) (UniProt P22736); assay: Modulation of full length human Nur77 expressed in PC12 cells co-transfected with luciferase reporter plasmid harboring NurRE response element assessed as increase in luciferase activity incubated for 18 by luciferase reporter gene assay; settings: PC-12, filed as modulator, time 18.0 hrs; summary of the method: as §3
[16] = biological target: Nuclear receptor subfamily 4 group A member 3 (Homo sapiens) (UniProt Q92570); assay: Modulation of full length human NOR1 expressed in PC12 cells co-transfected with luciferase reporter plasmid harboring NurRE response element assessed as increase in luciferase activity incubated for 18 by luciferase reporter gene assay; settings: PC-12, filed as modulator, time 18.0 hrs; summary of the method: as §4
[17] = biological target: Nuclear receptor subfamily 4 group A member 3 (Homo sapiens) (UniProt Q92570); assay: Modulation of full length human NOR1 expressed in PC12 cells co-transfected with RXRalpha and luciferase reporter plasmid harboring NurRE response element assessed as increase in luciferase activity incubated for 18 by luciferase reporter gene assay; settings: PC-12, filed as modulator, time 18.0 hrs; summary of the method: as §4

Measured: Activity

CCN(CC)CCCC(C)Nc1ccnc2cc(Cl)ccc12 (stereo unspecified) [CHLOROQUINE]
active: [1] Dose-Dependent Effect | [2] Dose-Dependent Effect | [3] Dose-Dependent Effect | [4] Dose-Dependent Effect | [5] Dose-Dependent Effect | [6] Dose-Dependent Effect | [7] Dose-Dependent Effect | [8] Dose-Dependent Effect | [9] Dose-Dependent Effect | [10] Dose-Dependent Effect | [11] Dose-Dependent Effect | [12] Dose-Dependent Effect | [13] Dose-Dependent Effect | [14] Dose-Dependent Effect | [15] Dose-Dependent Effect | [16] Dose-Dependent Effect | [17] Dose-Dependent Effect

CCN(CC)Cc1cc(Nc2ccnc3cc(Cl)ccc23)ccc1O [AMODIAQUINE]
active: [1] Dose-Dependent Effect | [2] Dose-Dependent Effect | [3] Dose-Dependent Effect | [4] Dose-Dependent Effect | [5] Dose-Dependent Effect | [6] Dose-Dependent Effect | [7] Dose-Dependent Effect | [8] Dose-Dependent Effect | [9] Dose-Dependent Effect | [10] Dose-Dependent Effect | [11] Dose-Dependent Effect | [12] Dose-Dependent Effect | [13] Dose-Dependent Effect | [14] Dose-Dependent Effect | [15] Dose-Dependent Effect | [16] Dose-Dependent Effect | [17] Dose-Dependent Effect

CCCCCCCC(=O)c1c(O)cc(O)cc1CC(=O)OCC [CYTOSPORONE B]
active: [1] Dose-Dependent Effect | [2] Dose-Dependent Effect | [3] Dose-Dependent Effect | [4] Dose-Dependent Effect | [5] Dose-Dependent Effect | [6] Dose-Dependent Effect | [7] Dose-Dependent Effect | [8] Dose-Dependent Effect | [9] Dose-Dependent Effect | [10] Dose-Dependent Effect | [11] Dose-Dependent Effect | [12] Dose-Dependent Effect | [13] Dose-Dependent Effect | [14] Dose-Dependent Effect | [15] Dose-Dependent Effect | [16] Dose-Dependent Effect | [17] Dose-Dependent Effect
